# In ChEMBL document CHEMBL1137651 (Antimicrob Agents Chemother, 2007):
# Active and inactive are the calls of the source. No cut-off for these calls is given here.
# How the values were obtained:
# Homo sapiens [1] = experiment: fAUC (0 to 168 hrs) in Mycobacterium tuberculosis H37Rv ATCC 2517-infected patient serum at 2100 mg, po administered twice a week; type: ADME, organism-based; details: in vivo
# [2] = AUC (0 to 168 hrs) in Mycobacterium tuberculosis H37Rv ATCC 2517-infected patient serum at 600 mg/day, po; type: ADME, organism-based, Plasma; design: time < 168 hr, dose 600 mg/day, route oral; details: human
# [3] = test system: Mycobacterium tuberculosis; experiment: Post antibiotic effect against Mycobacterium tuberculosis H37Rv ATCC 2517 infected hollow fiber system based in vitro pharmacokinetic-pharmacodynamic tuberculosis model at 7 mg/L administered for 2 hrs; type: functional
# [4] = test system: Mycobacterium tuberculosis; experiment: Antimycobacterial activity against drug-sensitive Mycobacterium tuberculosis H37Rv ATCC 2517-infected hollow fiber system based in vitro pharmacokinetic-pharmacodynamic tuberculosis model assessed as sigmoidicity constant for drug effect on microbial growth; type: functional
# [5] = test system: Mycobacterium tuberculosis; experiment: Antimycobacterial activity against drug-sensitive Mycobacterium tuberculosis H37Rv ATCC 2517-infected hollow fiber system based in vitro pharmacokinetic-pharmacodynamic tuberculosis model assessed as concentration needed to achieve 50% maximal killing rate; type: functional
# [6] = test system: Mycobacterium tuberculosis; experiment: Antimycobacterial activity against drug-sensitive Mycobacterium tuberculosis H37Rv ATCC 2517-infected hollow fiber system based in vitro pharmacokinetic-pharmacodynamic tuberculosis model assessed as rate constant for maximal bacterial kill; type: functional
# Homo sapiens [7] = experiment: fCmax in Mycobacterium tuberculosis H37Rv ATCC 2517-infected patient serum at 600 mg/day, po; type: ADME, organism-based
# [8] = test system: Mycobacterium tuberculosis; experiment: Post antibiotic effect against Mycobacterium tuberculosis H37Rv ATCC 2517 infected hollow fiber system based in vitro pharmacokinetic-pharmacodynamic tuberculosis model at 14 mg/L administered for 0.5 hrs; type: functional
# Procedure, shortened: (§1)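 Broth cultures grown 4 days were exposed at 10^6 CFU/ml to the stated concentration and duration. They were then washed twice by centrifugation (2,000 x g, 10 min) and resuspended in fresh broth, shaken at 37°C in 5% CO2, and sampled every other day for agar counts. PAE equals the time for exposed cultures to grow 1 log10 CFU/ml minus that for controls. The study was performed twice.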
# Homo sapiens [9] = experiment: fCmax in Mycobacterium tuberculosis H37Rv ATCC 2517-infected patient serum at 2100 mg, po administered twice a week; type: ADME, organism-based; details: in vivo
# [10] = test system: Mycobacterium tuberculosis; experiment: Antimycobacterial activity against drug-sensitive Mycobacterium tuberculosis H37Rv ATCC 2517-infected hollow fiber system based in vitro pharmacokinetic-pharmacodynamic tuberculosis model assessed as concentration needed to achieve 50% effect on maximal growth rate; type: functional
# [11] = test system: Mycobacterium tuberculosis; experiment: Antimycobacterial activity against Mycobacterium tuberculosis H37Rv ATCC 2517 infected in hollow fiber system based in vitro pharmacokinetic-pharmacodynamic tuberculosis model assessed as microbial killing administered at simulated dose of 600 mg/day for 7 days; type: functional
# Procedure, shortened: (§2)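 Hollow-fiber model at 37°C with 5% CO2. […] Schedules were daily for 7 days, twice weekly (day 0 and 3.5) or once weekly, plus an untreated control. Peripheral samples were taken daily for 7 days, saline-washed twice and plated on 7H10 agar; kill is relative to baseline.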
# [12] = test system: Mycobacterium tuberculosis; experiment: Antimycobacterial activity against drug-sensitive Mycobacterium tuberculosis H37Rv ATCC 2517-infected hollow fiber system based in vitro pharmacokinetic-pharmacodynamic tuberculosis model assessed as sigmoidicity constant for microbial killing; type: functional
# [13] = test system: Mycobacterium tuberculosis; experiment: Post antibiotic effect against Mycobacterium tuberculosis H37Rv ATCC 2517 infected hollow fiber system based in vitro pharmacokinetic-pharmacodynamic tuberculosis model at 7 mg/L administered for 1 hr; type: functional; procedure, shortened: as §1
# [14] = AUC (0 to 168 hrs) in Mycobacterium tuberculosis H37Rv ATCC 2517-infected hollow fiber system based in vitro pharmacokinetic-pharmacodynamic tuberculosis model; type: ADME; design: time < 168 hr
# Procedure, shortened: (§3)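 Samples were cleaned up by solid-phase extraction and quantified by LC-MS (C18 column, 25 mM ammonium acetate/acetonitrile 58:42).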
# [15] = AUC (0 to 168 hrs) in Mycobacterium tuberculosis H37Rv ATCC 2517-infected hollow fiber system based in vitro pharmacokinetic-pharmacodynamic tuberculosis model administered at dose simulating 4200 mg once weekly schedule; type: ADME; design: time < 168 hr, dose 4200 mg; procedure, shortened: as §3
# Homo sapiens [16] = experiment: fAUC (0 to 168 hrs) in Mycobacterium tuberculosis H37Rv ATCC 2517-infected patient serum at 4200 mg, po administered once a week; type: ADME, organism-based; details: in vivo
# [17] = AUC in Mycobacterium tuberculosis H37Rv ATCC 2517-infected hollow fiber system based in vitro pharmacokinetic-pharmacodynamic tuberculosis model at 2 mg/L for 7 hrs; type: ADME
# [18] = AUC in Mycobacterium tuberculosis H37Rv ATCC 2517-infected hollow fiber system based in vitro pharmacokinetic-pharmacodynamic tuberculosis model at 14 mg/L for 0.5 hrs; type: ADME
# [19] = test system: Mycobacterium tuberculosis; experiment: microbe, parasite or virus in culture
# Homo sapiens [20] = experiment: fCmax in Mycobacterium tuberculosis H37Rv ATCC 2517-infected patient serum at 4200 mg, po administered once a week; type: ADME, organism-based; details: in vivo
# [21] = AUC in Mycobacterium tuberculosis H37Rv ATCC 2517-infected hollow fiber system based in vitro pharmacokinetic-pharmacodynamic tuberculosis model at 7 mg/L for 2 hrs; type: ADME
# Homo sapiens [22] = experiment: fAUC (0 to infinity) in Mycobacterium tuberculosis H37Rv ATCC 2517-infected patient serum at 600 mg/day, po; type: ADME, organism-based
# [23] = Clearance in Mycobacterium tuberculosis H37Rv ATCC 2517-infected hollow fiber system based in vitro pharmacokinetic-pharmacodynamic tuberculosis model; type: ADME, organism-based
# [24] = test system: Mycobacterium tuberculosis; experiment: Post antibiotic effect against Mycobacterium tuberculosis H37Rv ATCC 2517 infected hollow fiber system based in vitro pharmacokinetic-pharmacodynamic tuberculosis model at 2 mg/L administered for 7 hrs; type: functional; procedure, shortened: as §1
# [25] = AUC in Mycobacterium tuberculosis H37Rv ATCC 2517-infected hollow fiber system based in vitro pharmacokinetic-pharmacodynamic tuberculosis model at 7 mg/L for 1 hr; type: ADME
# [26] = test system: Mycobacterium tuberculosis; experiment: Drug uptake in Mycobacterium tuberculosis H37Rv ATCC 2517-infected hollow fiber system based in vitro pharmacokinetic-pharmacodynamic tuberculosis model; type: ADME, organism-based
# Procedure, shortened: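 Log-phase culture was adjusted to 10^6 CFU/ml in 7H9 broth held at 37°C or 0°C, then given 0, 2, 7 or 14 mg/liter drug. Samples taken at 0, 5, 15, 30 and 60 min were spun through silicone oil, and drug in the pellet was measured by LC-MS. Values at 0°C (cell-wall binding) were subtracted from those at 37°C. Cell volume was estimated from protein by BCA. Run in triplicate.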
# [27] = test system: Mycobacterium tuberculosis; experiment: Antimycobacterial activity against Mycobacterium tuberculosis H37Rv ATCC 2517 infected in hollow fiber system based in vitro pharmacokinetic-pharmacodynamic tuberculosis model assessed as microbial killing administered at simulated dose of 2100 mg, po twice weekly; type: functional, organism-based; procedure, shortened: as §2
# [28] = test system: Mycobacterium tuberculosis; experiment: Antimycobacterial activity against Mycobacterium tuberculosis H37Rv ATCC 2517 infected in hollow fiber system based in vitro pharmacokinetic-pharmacodynamic tuberculosis model assessed as microbial killing administered at simulated dose of 4200 mg, po once weekly; type: functional, organism-based; procedure, shortened: as §2
# [29] = test system: Mycobacterium tuberculosis; experiment: Antimycobacterial activity against drug-sensitive Mycobacterium tuberculosis H37Rv ATCC 2517-infected hollow fiber system based in vitro pharmacokinetic-pharmacodynamic tuberculosis model assessed as rate constant for maximal bacterial growth; type: functional
structure (smiles),measurement,setting,value
CO[C@H]1/C=C/O[C@@]2(C)Oc3c(C)c(O)c4c(O)c(c(/C=N/N5CCN(C)CC5)c(O)c4c3C2=O)NC(=O)/C(C)=C\C=C\[C@H](C)[C@H](O)[C@@H](C)[C@@H](O)[C@@H](C)[C@H](OC(C)=O)[C@@H]1C [RIFAMPIN],fAUC,Homo sapiens [1],112000 ng·h/mL
same,AUC at 168 h,[2],112000 ng·h/mL
same,PAE,[3],12.9 days
same,Hg,[4],0.361
same,C50k,[5],7.652 mg/L
same,Kkmax,[6],15.829 ×10⁻³ log10CFU/ml/hr
same,fCmax,Homo sapiens [7],2 mg/L
same,PAE,[8],19.3 days
same,fCmax,Homo sapiens [9],7 mg/L
same,C50g,[10],1932 mg/L
same,CFU,[11],1.95 mL⁻¹
same,Hk,[12],1.388
same,PAE,[13],12 days
same,AUC(0-t) at 168 h,[14],122000 ng·h/mL
same,AUC(0-t) at 168 h,[15],14000 ng·h/mL
same,fAUC,Homo sapiens [16],112000 ng·h/mL
same,"AUC at 7 h, 2 mg/L",[17],14000 ng·h/mL
same,"AUC at 0.5 h, 14 mg/L",[18],7000 ng·h/mL
same,MIC90,[19],0.125 µg/mL
same,fCmax,Homo sapiens [20],14 mg/L
same,"AUC at 2 h, 7 mg/L",[21],14000 ng·h/mL
same,fAUC,Homo sapiens [22],16000 ng·h/mL
same,CL,[23],99 L/h
same,PAE,[24],5.2 days
same,"AUC at 1 h, 7 mg/L",[25],7000 ng·h/mL
same,Drug uptake,[26],Dose-dependent effect
same,Activity,[27],Active
same,Activity,[28],Active
same,Kgmax,[29],9.756 ×10⁻³ log10CFU/ml/hr
